TbMetRS inhib – T. brucei MetRS inhibitors, primary screen, biochemical, luminescence; 360,000 tested, 0.4% active; inhibition, % at 11.9 µM; purified T. brucei MetRS, ATP depletion, Kinase-Glo luminescence;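 active = inhibition above a per-plate cutoff of the control wells' mean inhibition plus 3 SD, cut at about 5.5% in these data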;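 note: 0% = DMSO wells median and 100% = median of wells with control inhibitor compound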
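Dosing: 11.9 µM compound single dose, 0.9% DMSO; Assay system: purified T. brucei MetRS enzyme; Measured by: Kinase-Glo luciferase luminescence reporting remaining unconsumed ATP; Schedule: 15 min plus 2 h at 25 °C.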
HNF4A DNA FP – change in binding of human HNF4A to DNA, primary screen, biochemical, fluorescence polarization, FITC-DNA. 1 h. activity change, % at 10 µM. 360,000 tested, 0.3% active. AID 1224865, 2016. Hepatocyte nuclear factor 4-alpha (Homo sapiens), P41235; in the data active = activity change above about 30%, passing the limit was not always enough
Target sequence (P41235 whole entry, looked up): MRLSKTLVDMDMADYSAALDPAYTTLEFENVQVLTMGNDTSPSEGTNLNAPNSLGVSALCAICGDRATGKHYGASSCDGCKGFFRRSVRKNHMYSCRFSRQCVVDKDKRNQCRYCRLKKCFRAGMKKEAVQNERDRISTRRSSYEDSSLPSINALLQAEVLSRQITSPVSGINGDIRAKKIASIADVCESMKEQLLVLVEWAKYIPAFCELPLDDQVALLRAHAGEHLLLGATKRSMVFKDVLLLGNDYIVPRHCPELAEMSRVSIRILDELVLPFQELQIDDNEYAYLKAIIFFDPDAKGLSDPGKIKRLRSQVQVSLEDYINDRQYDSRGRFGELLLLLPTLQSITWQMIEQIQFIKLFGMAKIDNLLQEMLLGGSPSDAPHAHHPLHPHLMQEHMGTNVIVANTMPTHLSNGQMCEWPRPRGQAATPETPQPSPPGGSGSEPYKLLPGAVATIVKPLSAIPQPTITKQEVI
IDE act – human IDE activators in live cells, primary screen, fluorescence polarization, HEK cells, FAbeta-B substrate; Insulin-degrading enzyme (Homo sapiens), P14735; FAbeta-B cleavage; 0% vehicle, 100% cell-free pure enzyme wells; AID 493087, 2011; activation, % at 5.96 µM; 340,000 tested, 0.073% active;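 active = activation above the mean of all tested compounds plus 3 SD, set per screening campaign, cut at about 17% in these data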
TPT1 inh – Candida albicans TPT1 enzyme inhibitors, primary screen, biochemical, fluorescence polarization; tRNA 2'-phosphotransferase TPT1 (Candida albicans SC5314); recombinant caTPT1, FP RNA substrate dephosphorylation; inhibition, % at 5 µM; 300,000 tested, 0.81% active; AID 1962, 2009;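 active = inhibition above the mean of all tested compounds plus 3 SD, set per screening campaign, cut at about 24% in these data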;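 note: plate controls were DMSO alone for no effect and ferristatin control at 100 nM for full effect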
IDE cell inh – human IDE inhibitors in live cells, primary screen, fluorescence polarization, HEK cells, FAbetaB substrate. AID 434962, 2010. FAbetaB cleavage. inhibition, % at 5.59 µM. 320,000 tested, 0.41% active. Insulin-degrading enzyme (Homo sapiens), P14735;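 active = percent inhibition above the average of all tested compounds plus 3 SD, set per screening campaign, cut at about 16% in these data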;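 note: IDE supplied by intact live HEK cells; FP after avidin binding of uncleaved biotin substrate so inhibition keeps polarization high; 0% = DMSO wells and 100% = 60 µM reference IDE inhibitor Ii1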
CSN deneddyl inh – inhibitors of CSN-mediated cullin deneddylation, primary screen, biochemical, fluorescence polarization, uHTS | Purified CSN, SCF-Nedd8-OG deneddylation | COP9 signalosome complex subunit 5 (Homo sapiens), Q92905 | inhibition, % at 12.5 µM | 360,000 tested, 0.38% active;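 active = pattern-corrected inhibition above about 35%, with an unprinted fluorescence ratio check between 0.5 and 1.5, limit read from the data, passing the limit was not always enough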;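 note: 0% = enzyme with substrate and 100% = substrate without enzyme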
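Detection – fluorescence polarization · System – HEK293T-derived human Csn5 enzyme · Controls – substrate-only high control, full reaction low control · Timing – 90 min, room temperature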
TPT1 inh confirm – Candida albicans TPT1 inhibitors, confirmation, biochemical, fluorescence polarization, triplicate; 2,400 tested, 74% active; recombinant caTPT1, RNase T1 coupled; shares compounds with TPT1 inh; inhibition, % at 5 µM;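 active = inhibition above the primary screen limit, the mean inhibition of all tested compounds plus 3 SD, cut at about 25% in these data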
RNase T1 counter – RNase T1 inhibitors, counter-screen for TPT1 inhibitor project, biochemical, fluorescence polarization | shares compounds with TPT1 inh | RNase T1 cleavage, 1536-well | inhibition, % at 5 µM | 2,400 tested, 83% active | AID 2153, 2009;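 active = inhibition above the solvent-only control well mean plus 3 SD, limit set per screening run, cut at about 23% in these data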;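 note: plate controls were DMSO wells with enzyme for no effect and wells without RNase T1 for full effect; inhibitors block cleavage so intact labeled substrate keeps polarization high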
Target sequence (P00651 whole entry, looked up): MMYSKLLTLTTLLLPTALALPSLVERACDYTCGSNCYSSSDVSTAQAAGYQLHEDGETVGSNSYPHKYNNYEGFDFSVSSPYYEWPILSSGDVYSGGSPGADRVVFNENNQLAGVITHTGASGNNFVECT
Starred values were filed as active, the others as inactive; nt = no result given. Shown are actives, neighbours in structure and some others; about 1.7% of the full set was active somewhere.

SMILES	TbMetRS inhib	HNF4A DNA FP	IDE act	TPT1 inh	IDE cell inh	CSN deneddyl inh	TPT1 inh confirm	RNase T1 counter
COc1cccc(CNC(=O)CN2C(=O)CSc3ccc(S(=O)(=O)N4CCCC4)cc32)c1	-1	2	1	-1	1	5	nt	nt
O=C1NC(=S)SC1=C1CCCC1	-1	2	0	28*	6	17	17	25*
Cc1ccc2nc(CCCc3nc4ccc(C)cc4[nH]3)[nH]c2c1	1	5	4	nt	nt	7	nt	nt
COc1cc(/C=C2/C(=N)N3C(=NC2=O)SN=C3S(C)(=O)=O)ccc1OS(=O)(=O)c1ccccc1	nt	nt	nt	28*	3	nt	16	23*
CN(C(=O)c1cccc(NC(=O)Cc2ccc(NC(=O)C3CCCN(C(=O)C4CCCCC4)C3)cc2)c1)C1CCC1 (stereo not given)	0	-2	6	nt	nt	-4	nt	nt
CC(=O)C1=C(O)C(=O)N(c2cccc(Br)c2)C1c1ccccc1Cl (stereo not given)	0	-1	3	0	0	-1	nt	nt
O=C(NCc1ccccc1)c1cc(C2COCCN2C(=O)C2CC2)on1 (stereo not given)	0	1	nt	nt	nt	5	nt	nt
CCOC(=O)C1(CC2CCCCO2)CCN(C(=O)Nc2ccc3c(c2)OCO3)CC1 (stereo not given)	0	2	2	38*	-4	-1	0	18
COC(=O)c1ccc(OCCN2C3=NCCN3c3ccccc32)cc1	0	0	8	37*	1	-4	1	4
COc1ccc(C(=O)/C=C/c2cn(CC(O)CN3CCN(C)CC3)c3ccccc23)cc1OC (stereo not given)	0	48*	-7	50*	1	55*	61*	72*
CCc1ccc(S(=O)(=O)Nc2ccc(O)c3c(=O)cc(-c4ccccc4Cl)oc23)cc1	0	0	3	-1	1	3	nt	nt
CCc1ccc(C2C(C#N)=C(N)SC(N)=C2C#N)cc1	0	140	-4	106*	4	-37	73*	86*
COc1ccc(/C=C2\SC(N3CCCCC3)=NC2=O)cc1	0	3	1	1	-3	-1	nt	nt
C/C(=N\Nc1ccc([N+](=O)[O-])cc1)c1ccc(N2CCOCC2)cc1	0	11	2	31*	-3	2	46*	53*
Cc1ccc(/C=C2/NC(=O)N(Cc3ccccc3F)C2=O)s1	-1	75	1	69*	1	41*	86*	86*
OC(CNc1ncnc2sccc12)c1ccccc1 (stereo not given)	0	1	-2	2	-3	-1	nt	nt
CCC(=O)/C=C1/Sc2ccccc2N1CC	-1	8	-3	-1	0	5	nt	nt
COc1ccc(S(=O)(=O)NC(=O)C2(C)CCN2C(=O)C(C)(C)c2ccccc2)cc1 (stereo not given)	0	5	nt	nt	nt	-3	nt	nt
CCCCn1c(SCC(=O)N2CCC(C)CC2)nc2ccsc2c1=O	-1	-2	-3	-5	2	-1	nt	nt
CCOc1ccc(C2CC(c3c(O)c4ccccc4oc3=O)=NN2c2ccccc2)cc1OC (stereo not given)	0	64	4	69*	-4	64	80*	82*
Cc1cc(Br)ccc1OCCN1CC(C)OC(C)C1 (stereo not given)	1	1	4	48*	4	0	10	12
COC(=O)C1=C(N)Oc2cc(C)n(CCc3ccccc3)c(=O)c2C1c1cccnc1 (stereo not given)	0	3	3	-1	0	5	nt	nt
COc1ccc(-n2nnnc2SCC(=O)c2cc3ccccc3o2)cc1	-1	3	2	32*	8	4	26*	35*
COc1ccc(C(=O)N2C(=S)NC(=O)/C2=C\c2ccc(C)cc2)cc1	0	19	0	34*	-2	43*	42*	57*
COc1ccc(-c2nc(/C=C3\C(C)=Nc4ccccc43)c(O)o2)cc1	-1	24	-7	95*	3	4	106*	112*
SMILES	TbMetRS inhib	HNF4A DNA FP	IDE act	TPT1 inh	IDE cell inh	CSN deneddyl inh	TPT1 inh confirm	RNase T1 counter
COc1ccc(C(C(=O)NCCC(C)C)N(CCN2CCOCC2)C(=O)Cn2nnc3ccccc32)c(OC)c1 (stereo not given)	-1	0	0	0	4	-13	nt	nt
Cc1ccc(C(=O)NNC(=O)CCCN2C(=O)/C(=C/c3ccccc3Cl)SC2=S)cc1	0	5	3	38*	16	5	7	12
CC1=Nc2ccccc2/C1=C\c1nc(-c2ccccc2)oc1O	0	28	-1	80*	3	16	99*	108*
CCC(Oc1ccccc1)C(=O)Nc1ccc(-c2nnc(-c3ccco3)o2)cc1 (stereo not given)	0	7	1	71*	6	-1	1	6
CN1CCc2c(sc(/N=C/c3c[nH]c4ccccc34)c2C#N)C1	1	77	nt	44*	2	70	43*	53*
CC/C(=N\Nc1ccc([N+](=O)[O-])cc1)c1ccccc1	0	21	-7	39*	4	13	47*	60*
COc1ccc(/C=C2\Oc3cc(OCC(=O)N4CCC[C@H]4CO)ccc3C2=O)c(OC)c1	-1	19	-5	65*	4	12	85*	93*
Cc1cc(=O)oc2cc(NC(=O)c3cccc(S(C)(=O)=O)c3)ccc12	0	-2	1	4	2	1	nt	nt
COC(=O)c1ccc(CN2C(=O)NC(CC(C)C)C2=O)cc1 (stereo not given)	4	2	2	0	-7	-1	nt	nt
CCSc1nnc(NC(=O)CSc2sc3c(O)cc(=O)[nH]c3c2C#N)s1	0	-33	2	2	-3	35	nt	nt

Bioassay records (PubChem)
